≈ marks a conversion by molar mass, not a printed value. Where “and” joins values, the source holds several entries; their conditions need not be identical. Equal values may be shown once. Entries after “also recorded” stand apart in the source; their conditions may differ.
What was measured:
HEK-293 cells = assay: Cell viability; assay type: cell-based; details: read-out: Cell viability IC50, 72 h exposure, MTT
How it was run: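 HEK-293.2sus cells were seeded at 9.6 × 10^3 cells/well and given a concentration gradient of test compound for 72 h at 37 °C, 5% CO2. MTT (0.5 mg/mL) was added for 3–4 h, medium removed, formazan dissolved in DMSO (15 min shaking, 21 °C), and A595 read. Cell-free background was subtracted, values taken relative to DMSO controls, and IC50 fitted by nonlinear least squares. n = 3–6.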

Intrinsic clearance = assay type: in vitro ADME, human; details: for Thalf: human liver S9 0.5 mg/mL, 1 μM compound, NADPH, 37 °C; for microsomal CLint at 1 μM: human, liver S9 fraction, pH 7.4
SERCA2a [1] = target: T1, SERCA2a (Sus scrofa, UniProt P11607); assay: NADH-coupled enzyme-linked Ca2+-ATPase activity assay in cardiac SR vesicles; assay type: biochemical, porcine; details: for EC50 / Ca2+-ATPase [Ca2+]MAX % effect / Ca2+-ATPase [Ca2+]MID % effect: cardiac SR; for Max increase (%): Ca2+-ATPase activity, vs no compound, mean±SD, n=4-6
SERCA2a [2] = target: T1, SERCA2a; details: earlier HTS study; cited from earlier work
cardiomyocytes = details: cited from earlier work
SERCA2a [3] = target: T1, SERCA2a; details: earlier HTS study; cited from earlier work; remark: listed apart in the source
SERCA2a [4] = target: T1, SERCA2a; assay: oxalate-based Ca2+-uptake; assay type: biochemical, porcine; details: cardiac SR
How it was run: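 Porcine left-ventricular SR vesicles (30 μg/mL) were prepared by differential centrifugation. Buffer: 50 mM MOPS, 100 mM KCl, 30 mg/mL sucrose, 10 mM potassium oxalate, 2 μM Fluo-4, free Ca2+ at pCa 8.0, 6.2 or 5.4, test compound 0.048–50 μM (two-fold series). Incubation 20 min at 22 °C, dark; 5 mM MgATP start; Fluo-4 decrease (ex 485/em 520 nm) tracked 15 min. Basal pCa 8.0 rate subtracted; Hill fit gives EC50 and % effect.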

SERCA1a = assay: NADH-coupled Ca2+-ATPase activity assay in skeletal SR vesicles; assay type: biochemical, rabbit; details: Table 5 vs Table S2
How it was run: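 Light SR came from rabbit skeletal white muscle by differential centrifugation and sucrose gradient. NADH-coupled assay: 4 μg/mL SR in 50 mM MOPS pH 7.0, 100 mM KCl, 1 mM EGTA, 0.2 mM NADH, 1 mM PEP, 10 IU/mL PK and LDH, 7 μM A23187, pCa 5.4/6.2/8.0. Test compound (0.048–50 μM) 20 min; 5 mM MgATP start; A340. pCa 8.0 rate subtracted; Hill fit gives EC50 and maximal % effect.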

[5] = Solubility assay in phosphate buffer, LC-MS/MS; assay type: physicochemical; details: 50 mM phosphate buffer pH 7.4, 37 °C, 12 h
[6] = Ca2+-ATPase [Ca2+]MAX EC50 (μM), [Ca2+]MAX (pCa 5.4)
[7] = Ca2+-ATPase [Ca2+]MID EC50 (μM), [Ca2+]MID (pCa 6.2)
[8] = Ca2+-Uptake [Ca2+]MAX EC50 (μM), [Ca2+]MAX (pCa 5.4)
[9] = Ca2+-Uptake [Ca2+]MID EC50 (μM), [Ca2+]MID (pCa 6.2)

T1 sequence (P11607 1-997 isoform P11607-2): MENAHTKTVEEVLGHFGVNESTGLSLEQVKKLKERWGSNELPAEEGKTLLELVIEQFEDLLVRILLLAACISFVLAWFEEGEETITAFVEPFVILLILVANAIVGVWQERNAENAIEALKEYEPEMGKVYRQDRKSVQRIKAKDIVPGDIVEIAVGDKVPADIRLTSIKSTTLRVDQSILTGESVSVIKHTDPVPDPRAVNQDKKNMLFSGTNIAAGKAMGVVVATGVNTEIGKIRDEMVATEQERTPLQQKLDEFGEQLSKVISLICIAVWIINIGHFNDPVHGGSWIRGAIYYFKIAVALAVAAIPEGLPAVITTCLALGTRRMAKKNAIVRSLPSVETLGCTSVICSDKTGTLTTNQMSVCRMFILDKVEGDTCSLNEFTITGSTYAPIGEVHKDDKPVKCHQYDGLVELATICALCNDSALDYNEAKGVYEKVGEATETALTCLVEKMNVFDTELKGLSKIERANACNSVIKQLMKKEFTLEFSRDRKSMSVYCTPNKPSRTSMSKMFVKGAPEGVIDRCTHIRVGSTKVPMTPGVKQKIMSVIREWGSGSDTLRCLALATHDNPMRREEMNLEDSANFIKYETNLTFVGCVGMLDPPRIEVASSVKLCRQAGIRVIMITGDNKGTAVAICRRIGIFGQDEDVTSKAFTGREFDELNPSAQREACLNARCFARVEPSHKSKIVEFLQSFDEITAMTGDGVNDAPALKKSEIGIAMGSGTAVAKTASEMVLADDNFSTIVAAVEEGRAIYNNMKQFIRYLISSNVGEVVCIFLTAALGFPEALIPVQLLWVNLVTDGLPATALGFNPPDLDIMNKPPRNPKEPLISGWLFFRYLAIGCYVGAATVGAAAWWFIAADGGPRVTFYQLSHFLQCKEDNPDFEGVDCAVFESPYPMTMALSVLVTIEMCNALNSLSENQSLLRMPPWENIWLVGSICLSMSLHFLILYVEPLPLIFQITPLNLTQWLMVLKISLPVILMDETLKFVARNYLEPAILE

Row | Compound | IC50 (HEK-293 cells) [µM] | Thalf (Intrinsic clearance) [min] | microsomal CLint at 1 μM (Intrinsic clearance) [µL/min/mg] | EC50 (SERCA2a [1]; [6]) [µM] | EC50 (SERCA2a [1]; [7]) [µM] | Max increase (%) (SERCA2a [1]; [Ca2+]MAX (pCa 5.4)) | activation of SERCA2a Ca2+-uptake (SERCA2a [2]) [%] | SR Ca2+ load / Ca2+ dynamics (cardiomyocytes) | activation of SERCA2a ATPase activity (SERCA2a [3]) [%] | EC50 (SERCA2a [4]; [8]) [µM] | EC50 (SERCA2a [4]; [9]) [µM] | Ca2+-Uptake [Ca2+]MAX % effect (SERCA2a [4]; [Ca2+]MAX (pCa 5.4)) [%] | Ca2+-Uptake [Ca2+]MAX EC50 (μM) (SERCA2a [4]; [Ca2+]MAX (pCa 5.4)) | Ca2+-ATPase [Ca2+]MAX % effect (SERCA2a [1]; [Ca2+]MAX (pCa 5.4)) [%] | Ca2+-ATPase [Ca2+]MID % effect (SERCA2a [1]; [Ca2+]MID (pCa 6.2)) [%] | selectivity for SERCA1a (vs SERCA2a), ATPase activity (SERCA1a; [Ca2+]MID) | Ca2+-Uptake [Ca2+]MID % effect (SERCA2a [4]; [Ca2+]MID (pCa 6.2)) [%] | Solubility [5] [µg/mL] | selectivity for SERCA2a relative to SERCA1a, higher efficacy, ATPase activity (SERCA1a; [Ca2+]MAX)
1 | Cc1ccc2cccc(NC(=O)c3ccc(OC(C)C)cc3)c2n1 [CDN1163, reference compound] | 63 |  |  |  |  |  |  |  |  |  |  |  |  |  |  |  |  |  | 
2 | CCCN(Cc1ccccc1OC)C(=O)c1cc(C)c(C)s1 [Compound 1, N-(2-Methoxybenzyl)-4,5-dimethyl-N-propylthiophene-2-carboxamide] |  | 97.6 | 14 ± 1.1 | 5.3 ± 1.8 | 6 ± 1.2 | 57% and 57±13% | 24 | increase SR Ca^2+ load; also recorded: increased Ca^2+ dynamics and Ca^2+ load | 58 | 1.1 ± 0.73 | 0.46 ± 0.35 |  |  |  |  |  |  |  | 
3 | CCCN(Cc1ccccc1OC)C(=O)c1cc2c(s1)CCCC2 [Compound 8, N-(2-Methoxybenzyl)-N-propyl-4,5,6,7-tetrahydrobenzo[b]thiophene-2-carboxamide] | 29 ± 18 | 20.1 | 73 ± 9.3 | 3.3 ± 0.5 | 3.6 ± 2.8 | 45% and 45±10% |  |  |  | 1.1 ± 0.45 | > 50 | 8.8±2.3 | unchanged |  |  |  |  |  | 
4 | CCCN(Cc1ccccc1OC)C(=O)c1cccc(C(F)(F)F)c1 [Compound 21, N-(2-Methoxybenzyl)-N-propyl-3-(trifluoromethyl)benzamide] | 31 ± 16 | 10.3 | 133 ± 11 | 5.1 ± 2.1 | 5.3 ± 1.3 | 40±14% |  |  |  | 1.5 ± 0.33 | 1 ± 0.86 | 15±5.9 | increased | 40±14 | 25±7.4 | at least 8 fold | 7.0±3.7 |  | 
5 | CCCN(Cc1ccccc1OC)C(=O)c1ccc(F)c(Br)c1 [Compound 25, 3-Bromo-4-fluoro-N-(2-methoxybenzyl)-N-propylbenzamide] |  | 74.5 | 15 ± 7.2 | 4 ± 2.1 | 3.7 ± 0.73 | 53% and 53±7.7% |  |  |  | 0.8 ± 0.57 | 0.89 ± 0.4 |  | decreased |  |  |  |  | 507 ± 7 (≈ 1330 µM) | 
6 | CCN(Cc1ccccc1OC)C(=O)c1cc(C)c(C)s1 [Compound 32, N-Ethyl-N-(2-methoxybenzyl)-4,5-dimethylthiophene-2-carboxamide] |  | 34.7 | 37 ± 6.2 | 6.3 ± 1.8 | 4.6 ± 2 | 43±6.7% |  |  |  | 0.77 ± 0.57 | 0.91 ± 0.85 | 13±5.7 | decreased | 43±6.7 | 24±6.0 |  | 6.0±1.6 |  | at least 8 fold
7 | CCCCN(Cc1ccccc1OC)C(=O)c1cc(C)c(C)s1 [Compound 33, N-Butyl-N-(2-methoxybenzyl)-4,5-dimethylthiophene-2-carboxamide] |  | 16.6 | 83 ± 4.2 | 4 ± 0.8 | 3 ± 1 | 72% and 72±8.5% |  |  |  | 1.1 ± 0.35 | 0.63 ± 0.21 | 22±5.6 | unchanged | 72±8.5 | 23±6.0 |  | 15±7.0 |  | 

Source: article PMC12900291 (European journal of medicinal chemistry, 2025)
